Assay results taken from article PMC5776435 (Iranian Journal of Basic Medical Sciences, 2018).
Values after ≈ are worked out from the molar mass of the structure shown.

Columns and labels:
[1] = system: HepG2 cells; assay: MTT assay, cytotoxicity on HepG2 cells; format: cell-based, human
Method in brief: (§1)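 Cells were grown in RPMI 1640 with 10% FBS and penicillin/streptomycin at 37 °C, 5% CO2, and seeded for 24 hr. They were exposed 6 hr to peptide (1.25–100 µg/ml for IC50; 10 µg/ml for viability). MTT (5 mg/ml stock in PBS) was then added for 4 hr at 37 °C, formazan dissolved in DMSO for 30 min, and A570 read. 5-Fluorouracil served as positive control and DMSO as blank. Triplicates were run; IC50 is the mean ± SD of three experiments.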

[2] = system: HT-29 cells; assay: MTT assay, cytotoxicity on HT-29 cells; format: cell-based, human
Method in brief: as §1

[3] = MTT assay, 10 µg/ml of each peptide, 6 hr, control = 100

SMILES: O=c1[nH]cc(F)c(=O)[nH]1 [5-Fluorouracil]
- IC50 ([1]; Homo sapiens, HepG2, 6 h, read-out: IC50 cell line HepG2): 3.16 µg/mL (≈ 24.3 µM)
- Viability percentage (HepG2), MTT assay [1, 3]: 3.22%
- IC50 ([2]; Homo sapiens, HT-29, 6 h, read-out: IC50 cell line HT-29): 6.08 µg/mL (≈ 46.7 µM)
- Viability percentage (HT-29), MTT assay [2, 3]: 9.28%
